Measurements: ChEMBL document CHEMBL2169747, “Synthesis and biological properties of highly sequence-specific-alkylating N-methylpyrrole-N-methylimidazole polyamide conjugates” (J Med Chem, 2012)
Activity calls are given as the source filed them. No cut-off for these calls is given here.

What was measured:
A549 [1] = experiment: Cytotoxicity against human A549 cells assessed as cell growth inhibition after 48 hrs by microplate reader analysis; format: functional, cell-based; details: A549, 48 h
Summary of the method: (§1)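 Medium was RPMI-1640 for EBC-1, A549 and DU145, and DMEM for PC-3, SK-N-SH and K562. Both media had 10% heat-inactivated FBS plus penicillin/streptomycin; cells were kept at 37 °C, 5% CO2. Cells were seeded at 5000/well and given compound from DMSO stock (final 0.1% DMSO) for 48 h. Viability was read by WST-8 colorimetry, absorbance at 450 and 600 nm, and IC50 determined.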

PC-3 = experiment: Cytotoxicity against human PC3 cells assessed as cell growth inhibition after 48 hrs by microplate reader analysis; format: functional, cell-based; details: PC-3, 48 h; summary of the method: as §1
[2] = Cytotoxicity against human EBC1 cells assessed as cell growth inhibition after 48 hrs by microplate reader analysis; format: functional, cell-based; details: EBC-1, 48 h; summary of the method: as §1
SK-N-SH = experiment: Cytotoxicity against human SK-N-SH cells assessed as cell growth inhibition after 48 hrs by microplate reader analysis; format: functional, cell-based; summary of the method: as §1
K562 = experiment: Cytotoxicity against human K562 cells assessed as cell growth inhibition after 48 hrs by microplate reader analysis; format: functional, cell-based; details: K562, 48 h; summary of the method: as §1
DU-145 = experiment: Cytotoxicity against human DU145 cells assessed as cell growth inhibition after 48 hrs by microplate reader analysis; format: functional, cell-based; details: DU-145, 48 h; summary of the method: as §1
A549 [3] = experiment: Downregulation of PTPRK gene expression in human A549 cells at 100 nM after 12 hrs by microarray analysis relative to control; format: functional
Summary of the method: (§2)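 A549 cells (RPMI-1640, 10% heat-inactivated FBS, penicillin/streptomycin, 37 °C, 5% CO2) seeded at 4 × 10^5 per 60 mm dish. Exposed 12 h to conjugate at 21, 26, 34 or 100 nM in medium with 0.1% DMSO, against 0.1% DMSO control. Whole-genome (~25 000 genes) expression profiled by microarray.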

A549 [4] = experiment: Downregulation of FUT8 gene expression in human A549 cells at 100 nM after 12 hrs by microarray analysis relative to control; format: functional
Summary of the method: (§3)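 A549 cells, 4 × 10^5 per 60 mm dish, were exposed to conjugate for 12 h in medium with 0.1% DMSO; vehicle control was 0.1% DMSO. Whole human genome (~25 000 genes) expression was profiled by microarray and expression compared with the control.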

A549 [5] = experiment: Downregulation of RPS6KC1 gene expression in human A549 cells at 100 nM after 12 hrs by microarray analysis relative to control; format: functional; summary of the method: as §2
A549 [6] = experiment: Downregulation of ELP4 gene expression in human A549 cells at 100 nM after 12 hrs by microarray analysis relative to control; format: functional; summary of the method: as §3
A549 [7] = experiment: Downregulation of SUPT3H gene expression in human A549 cells at 100 nM after 12 hrs by microarray analysis relative to control; format: functional; summary of the method: as §2
A549 [8] = experiment: Downregulation of Q8TC78 gene expression in human A549 cells at 100 nM after 12 hrs by microarray analysis relative to control; format: functional; summary of the method: as §2
A549 [9] = experiment: Downregulation of EFA6R gene expression in human A549 cells at 100 nM after 12 hrs by microarray analysis relative to control; format: functional; summary of the method: as §3
A549 [10] = experiment: Downregulation of NP_112224.1 gene expression in human A549 cells at 100 nM after 12 hrs by microarray analysis relative to control; format: functional; summary of the method: as §3
A549 [11] = experiment: Downregulation of NP_653244.1 gene expression in human A549 cells at 100 nM after 12 hrs by microarray analysis relative to control; format: functional; summary of the method: as §2
A549 [12] = experiment: Downregulation of GULP1 gene expression in human A549 cells at 100 nM after 12 hrs by microarray analysis relative to control; format: functional; summary of the method: as §3
A549 [13] = experiment: Downregulation of SEMA3A gene expression in human A549 cells at 100 nM after 12 hrs by microarray analysis relative to control; format: functional; summary of the method: as §2
A549 [14] = experiment: Downregulation of PDE7B gene expression in human A549 cells at 100 nM after 12 hrs by microarray analysis relative to control; format: functional; summary of the method: as §2
A549 [15] = experiment: Downregulation of UVRAG gene expression in human A549 cells at 100 nM after 12 hrs by microarray analysis relative to control; format: functional; summary of the method: as §2
A549 [16] = experiment: Downregulation of XRCC4 gene expression in human A549 cells at 100 nM after 12 hrs by microarray analysis relative to control; format: functional; summary of the method: as §2
A549 [17] = experiment: Downregulation of NP_060504.1 gene expression in human A549 cells at 100 nM after 12 hrs by microarray analysis relative to control; format: functional; summary of the method: as §3
A549 [18] = experiment: Downregulation of NCOA1 gene expression in human A549 cells at 100 nM after 12 hrs by microarray analysis relative to control; format: functional; summary of the method: as §3
A549 [19] = experiment: Downregulation of FAF1 gene expression in human A549 cells at 100 nM after 12 hrs by microarray analysis relative to control; format: functional; summary of the method: as §3
A549 [20] = experiment: Downregulation of TCF12 gene expression in human A549 cells at 100 nM after 12 hrs by microarray analysis relative to control; format: functional; summary of the method: as §2
A549 [21] = experiment: Downregulation of NP_056993.2 gene expression in human A549 cells at 100 nM after 12 hrs by microarray analysis relative to control; format: functional; summary of the method: as §3
A549 [22] = experiment: Downregulation of DYM gene expression in human A549 cells at 100 nM after 12 hrs by microarray analysis relative to control; format: functional; summary of the method: as §3
A549 [23] = experiment: Upregulation of HES2 gene expression in human A549 cells at 100 nM after 12 hrs by microarray analysis relative to control; format: functional
Summary of the method: (§4)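 4 ×10^5 A549 cells seeded per 60 mm dish and treated 12 h with conjugate (21, 26, 34 or 100 nM) in medium; control medium contained 0.1% DMSO, with conjugates added as 0.1% DMSO solutions. Whole human genome (~25 000 genes) expression profiled by microarray against the DMSO control. A549 culture: RPMI-1640 with 10% heat-inactivated FBS, penicillin/streptomycin, 37 °C, 5% CO2.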

A549 [24] = experiment: Upregulation of MDM2 gene expression in human A549 cells at 100 nM after 12 hrs by microarray analysis relative to control; format: functional; summary of the method: as §4
A549 [25] = experiment: Upregulation of BTG2 gene expression in human A549 cells at 100 nM after 12 hrs by microarray analysis relative to control; format: functional; summary of the method: as §2
A549 [26] = experiment: Upregulation of RRAD gene expression in human A549 cells at 100 nM after 12 hrs by microarray analysis relative to control; format: functional; summary of the method: as §4
A549 [27] = experiment: Upregulation of BBC3 gene expression in human A549 cells at 100 nM after 12 hrs by microarray analysis relative to control; format: functional; summary of the method: as §2
A549 [28] = experiment: Upregulation of NPPC gene expression in human A549 cells at 100 nM after 12 hrs by microarray analysis relative to control; format: functional; summary of the method: as §4
A549 [29] = experiment: Upregulation of U124 gene expression in human A549 cells at 100 nM after 12 hrs by microarray analysis relative to control; format: functional; summary of the method: as §4
A549 [30] = experiment: Upregulation of CDKN1A gene expression in human A549 cells at 100 nM after 12 hrs by microarray analysis relative to control; format: functional; summary of the method: as §4
A549 [31] = experiment: Upregulation of GADD45A gene expression in human A549 cells at 100 nM after 12 hrs by microarray analysis relative to control; format: functional; summary of the method: as §4
A549 [32] = experiment: Upregulation of FDXR gene expression in human A549 cells at 100 nM after 12 hrs by microarray analysis relative to control; format: functional; summary of the method: as §4
Nucleic Acid = experiment: Induction of 208-bp PCR fragment DNA cleavage at 10 to 200 nM after 12 h by PAGE analysis

Activity (Nucleic Acid): Active
Structure (SMILES): CC(=O)Nc1cn(C)c(C(=O)Nc2cn(C)c(C(=O)Nc3cc(C(=O)NCCC(=O)Nc4cc(C(=O)NCCCC(=O)Nc5cn(C)c(C(=O)NCCC(=O)Nc6cc(C(=O)Nc7ccc8[nH]c(C(=O)N9CC(CCl)c%10c9cc(O)c9ccccc%109)cc8c7)n(C)c6)n5)n(C)c4)n(C)c3)n2)n1 (racemic)
IC50 (A549 [1]): 100 nM | IC50 (PC-3): 29.5 nM | IC50 [2]: 550 nM | IC50 (SK-N-SH): 129 nM | IC50 (K562): 15.5 nM | IC50 (DU-145): 11.2 nM | fold change (FC) (A549 [3]): 0.026 | fold change (FC) (A549 [4]): 0.035 | fold change (FC) (A549 [5]): 0.038 | fold change (FC) (A549 [6]): 0.045 | fold change (FC) (A549 [7]): 0.052 | fold change (FC) (A549 [8]): 0.056 | fold change (FC) (A549 [9]): 0.058 | fold change (FC) (A549 [10]): 0.058 | fold change (FC) (A549 [11]): 0.061 | fold change (FC) (A549 [12]): 0.062 | fold change (FC) (A549 [13]): 0.063 | fold change (FC) (A549 [14]): 0.064 | fold change (FC) (A549 [15]): 0.066 | fold change (FC) (A549 [16]): 0.067 | fold change (FC) (A549 [17]): 0.068 | fold change (FC) (A549 [18]): 0.068 | fold change (FC) (A549 [19]): 0.071 | fold change (FC) (A549 [20]): 0.074 | fold change (FC) (A549 [21]): 0.076 | fold change (FC) (A549 [22]): 0.08 | fold change (FC) (A549 [23]): 19.2 | fold change (FC) (A549 [24]): 15.6 | fold change (FC) (A549 [25]): 13 | fold change (FC) (A549 [26]): 11.2 | fold change (FC) (A549 [27]): 10.7 | fold change (FC) (A549 [28]): 10.5 | fold change (FC) (A549 [29]): 10.3 | fold change (FC) (A549 [30]): 9 | fold change (FC) (A549 [31]): 8.3 | fold change (FC) (A549 [32]): 8.2
